Screens from PubChem.
S1P4 agonist = agonists of human S1P4 receptor; O95977; S1P4-expressing cell line, agonist reporter assay; activation, % at 4.98 µM; 220,000 tested, 0.35% active; in the data active means activation above about 11%
Target sequence (O95977 whole entry, looked up): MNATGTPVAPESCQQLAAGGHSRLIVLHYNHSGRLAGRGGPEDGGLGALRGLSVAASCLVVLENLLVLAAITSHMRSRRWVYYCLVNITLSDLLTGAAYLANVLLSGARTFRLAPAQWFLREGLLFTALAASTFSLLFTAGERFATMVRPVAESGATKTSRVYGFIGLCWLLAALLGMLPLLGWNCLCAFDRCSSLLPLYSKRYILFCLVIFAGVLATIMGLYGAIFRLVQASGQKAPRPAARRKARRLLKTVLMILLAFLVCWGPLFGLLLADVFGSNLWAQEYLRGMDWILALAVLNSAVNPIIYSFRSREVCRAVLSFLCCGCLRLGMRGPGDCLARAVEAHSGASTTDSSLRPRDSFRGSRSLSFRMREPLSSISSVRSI
TNAP inh noacc = TNAP (human) inhibition, acceptor-free conditions; P05186; purified TNAP, CDP-star luminescence, 30 min; inhibition, % at 20 µM; 200,000 tested, 0.26% active; AID 1012;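 active means tissue-nonspecific alkaline phosphatase inhibition above about 50% at 20 µM in the single-dose screen, limit read from the data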
TNAP inh hi DEA = blocks human TNAP under high phosphate acceptor concentration; P05186; purified TNAP, CDP-star luminescence, 1 M DEA; inhibition, % at 20 µM; 200,000 tested, 0.03% active; AID 1135;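 active means over 50% inhibition of tissue-nonspecific alkaline phosphatase at 20 µM in the single-dose screen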
TNAP act hi DEA = TNAP (human) activation, high acceptor; P05186; purified TNAP, CDP-star luminescence, 1 M DEA, 30 min; stronger effect = higher value; 0 = EDTA background, 1 = DMSO-only activity; activation factor at 20 µM; 200,000 tested, under 10 active;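 active means activation factor at least 2 at 20 µM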
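Test system – human TNAP · Doses – 20 µM single point · Incubation – 30 min, room temperature · Signal – luminescent substrate turnover signal · Read-out basis – activation factor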
S1P3 antag = S1P3 (human) receptor antagonism. Q99500. inhibition, % at 4.98 µM. CHO S1P3 NFAT-BLA reporter, FRET fluorescence, antagonist mode. 170,000 tested, 0.27% active. AID 485;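 active means inhibition above the plate cutoff, the mean inhibition of test wells on that plate plus 3 SD, cut at about 28% in these data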;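 further: cells challenged with S1P at its EC80 of 0.8 µM; blue over green emission ratio from cleaved BLA substrate after 4 h stimulation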
S1P4 antagonist = human S1P4 receptor antagonism; S1P4-expressing cells, antagonist mode, reporter read-out; 220,000 tested, 0.26% active; O95977; inhibition, % at 4.98 µM; in the data active means inhibition above about 29%
Hits are given with their value; 0 = inactive; - = not tested or not shown. Only some compounds are listed: those with a hit (about 1.1% of all), similar ones and a draw of the others.

SMILES	S1P4 agonist	TNAP inh noacc	TNAP inh hi DEA	TNAP act hi DEA	S1P3 antag	S1P4 antagonist
O=C(Nc1ccc(S(=O)(=O)N2CCOCC2)cc1)c1ccco1	0	0	0	0	0	0
c1ccc(Cn2ncc3c2ncn2c(-c4ccncc4)nnc32)cc1	-	0	0	0	0	-
O=C(CSc1nnc(-c2ccc(Br)o2)n1Cc1ccccc1)c1ccccc1F	0	0	0	0	58	0
Cc1ccc(N/C(N)=N/c2nc3c(c(=O)[nH]2)CCCC3)c(C)c1	0	0	0	0	-	0
Cn1ncc2c1ncn1nc(COc3ccc4ccccc4c3)nc21	0	0	0	0	0	0
CC1=NN(c2ccccc2)C(=O)/C1=C/C=C/c1ccc(N(C)C)cc1	0	50.5	53.6	0	0	0
NC(=O)c1ccc2c(c1)S(=O)(=O)c1ccccc1C2=O	0	-	-	-	0	0
O=C(CC1Nc2ccccc2NC1=O)NCc1cccnc1 (configuration not stated)	0	0	0	0	102	0
COC(=O)c1ccccc1NC(=O)C1CC(c2ccccc2O)=NO1 (configuration not stated)	0	0	0	0	0	0
CCc1ccc(/C=C2/C(=O)N(C)C(=S)N2CC(=O)OC)s1	0	0	0	0	0	0
C=CCn1c(N2CCOCC2)nc2c1c(=O)[nH]c(=O)n2C	0	0	0	0	0	0
Nc1nc(Nc2ccccc2Br)nc(C(F)(F)F)n1	0	0	0	0	0	0
Cc1n[nH]c(C)c1S(=O)(=O)NCCc1ccc(Cl)cc1	0	61	0	0	-	0
Nc1ccc(Cc2ccc(N)c(O)c2)cc1O	0	57	0	0	0	0
O=c1c2ccccc2sn1-c1ccccc1	0	0	0	0	-	0
CC(OC(=O)c1ccc2c(=O)n3c(nc2c1)CCC3)C(N)=O (configuration not stated)	0	0	0	0	0	0
CN(C)CCNC(=O)/C=C/c1cn(-c2ccccc2)nc1-c1cc2ccccc2oc1=O	0	0	0	0	0	0
O=C(CNC(=O)c1cnccc1C(F)(F)F)c1cccc(Cl)c1	0	-	-	-	0	0
O=C(CN1C(=O)c2cccc3cccc(c23)C1=O)N1CCN(Cc2ccc3c(c2)OCO3)CC1	0	0	0	0	-	0
Cc1ccc(-n2c(Cl)c(Cl)nc(Cl)c2=O)cc1	0	0	0	0	0	75.7
FC(F)(F)c1cccc(CN2CCC(c3cc(-c4cccs4)n[nH]3)CC2)c1	0	0	0	0	0	0
COc1cnc(-c2ccccn2)nc1Oc1ccccc1Cl	0	0	0	0	-	0
Cc1ccc(-n2ncc3c2ncn2c(-c4ccncc4)nnc32)cc1	-	54	0	0	0	-
CCOc1ccc(-c2cc(C(=O)OC)[nH]n2)cc1	0	85	0	0	0	0
Cc1cccc(NC(=O)CSc2nc(NS(=O)(=O)c3ccccc3)cc(=O)[nH]2)c1	0	0	0	0	0	0
SMILES	S1P4 agonist	TNAP inh noacc	TNAP inh hi DEA	TNAP act hi DEA	S1P3 antag	S1P4 antagonist
CCn1c(=O)c(C(=O)CN2CCOCC2)c(N)n(Cc2ccccc2)c1=O	0	0	0	0	77	0
COc1ccc(OCCC(=O)OCC(=O)c2ccc[nH]2)cc1	0	0	0	0	0	0
N#C/C(=C\c1ccc(O)c(O)c1)C(=O)NCCCc1ccccc1	0	79.0	0	0	0	0
Cc1ccc(C(c2nnnn2C(C)(C)C)N(Cc2ccco2)Cc2cccs2)cc1 (configuration not stated)	0	0	0	0	90	0
N/N=C1\CCCc2c1[nH]c1ccc([N+](=O)[O-])cc21	0	-	-	-	0	0
C=CCNC(=O)/C(C#N)=C\c1cc(Cl)c(O)c(OCC)c1	0	0	0	0	0	0
Cc1ccsc1/C=c1\sc2ncnn2c1=O	0	83.9	0	0	0	0
O=P(O)(O)c1ccccc1OCCCCCOc1ccccc1P(=O)(O)O	0	88.9	0	0	0	0
COc1ccc(OC)c(S(=O)(=O)Nc2ccc(O)c(Sc3ncn[nH]3)c2)c1	0	74	0	0	0	0
Cc1cc(/C=N/n2cnnc2)c(C)n1-c1ccc(OCc2ccccc2F)cc1	0	0	0	0	68	0
CCn1c(N)c(C(=O)NCc2cccnc2)sc1=S	0	0	0	0	54	0
CC1(C)CC(c2nc(-c3ccc([N+](=O)[O-])cc3)cs2)CCO1 (configuration not stated)	0	0	0	0	0	0
CCc1ccc(NC(=O)c2cc(-c3ccco3)on2)cc1	0	0	0	0	59	0
Nc1n[nH]c(-c2ccccc2)n1	0	0	0	0	-	0
COc1ccc(-c2[nH]ncc2CN(C)C(C)c2cccs2)c(F)c1 (configuration not stated)	0	0	0	0	0	0
Cc1cc(NC(=O)COC(=O)c2cccc(O)c2)no1	0	51.6	0	0	0	0
N#C/C(=C\c1ccncc1)c1nc2ccccc2c(=O)[nH]1	0	54	0	0	0	0
CC(C)(C)OC(=O)N[C@@H](Cc1ccccc1)c1nnc(S(=O)(=O)Cc2ccccc2)o1	0	0	0	0	0	73.4
COC(=O)c1cc(-c2ccc(OC)cc2)n[nH]1	0	94	0	0	0	0
N/C(COc1ncn(-c2ccccc2)n1)=N\S(=O)(=O)c1ccc(Cl)cc1Cl	0	63	0	0	0	0
Cc1cccc(/C=N/n2c(-c3ccccn3)n[nH]c2=S)c1	0	54	0	0	0	0
COc1ccc(CCNC(=O)CCCn2nc(C)c([N+](=O)[O-])c2C)cc1OC	0	0	0	0	0	0
CCN(C(=O)COC(=O)c1[nH]c(=O)[nH]c(=O)c1N)c1ccccc1	0	0	0	0	0	0
CCNC(=O)c1ccc2c(c1)S(=O)(=O)c1ccccc1C2=O	0	0	0	0	85	0
O=C(/C=C/c1cccnc1)/C=C/c1cccnc1	0	-	-	-	0	98
SMILES	S1P4 agonist	TNAP inh noacc	TNAP inh hi DEA	TNAP act hi DEA	S1P3 antag	S1P4 antagonist
Cc1ccc2[nH]c(=O)c(-c3noc(CC(C)C)n3)cc2c1	0	-	-	-	0	0
CCOC(=O)c1cc(-c2cc3ccccc3o2)n[nH]1	0	0	0	0	0	0
COc1ccc(-c2[nH]ncc2CNC(C)c2cn(C)nc2C)c(F)c1 (configuration not stated)	0	74	0	0	0	0
CC[n+]1c(/C=C/c2ccc(N(C)C)cc2)ccc2ccccc21	0	60	60	0	0	0
Cc1noc(NS(=O)(=O)c2ccc(NC(=O)CSc3n[nH]c(-c4ccccc4)n3)cc2)c1C	0	60	0	0	0	0
Cc1ccc(S(=O)(=O)Nc2ccc(O)c(Sc3ncn[nH]3)c2)cc1	0	74	0	0	0	0
COc1cc(/C=C2\SC(c3ccccc3)=NC2=O)cc(Cl)c1O	0	52	0	0	0	0
Cc1ccccc1NC(=O)c1ccc(NC(=O)C2CC(=O)OC23CCCCC3)cc1 (configuration not stated)	0	0	0	0	0	0
